Laboratory results published in ChEMBL document CHEMBL1944532, “Synthesis and evaluation of anticancer activity of some novel 6-aryl-2-(p-sulfamylphenyl)-pyridazin-3(2H)-ones” (Eur J Med Chem, 2012).
Activity calls are given as the source filed them. The calls are words filed in the database; no cut-off is given here.

What was measured:
UO-31 = test: Cytotoxicity against human UO31 cells after 48 hrs by SRB assay; format: functional; details: UO-31, 48 h
Method in brief: (§1)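 NCI 60-cell-line five-dose screen. Cells were grown in 1640 medium with 5% fetal calf serum and 2 mM L-glutamine, with inoculum density set by cell line, and pre-incubated 24 h. Compound in DMSO was added at 10^-4 to 10^-8 M (10-fold steps) with 48 h continuous exposure. Growth was read by SRB protein assay, and GI50, TGI and LC50 were derived from dose-response.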

LOX IMVI [1] = test: Cytotoxicity against human LOXIMVI cells assessed as cell growth at 10 uM after 48 hrs by SRB assay; format: functional; details: read-out: Activity
Method in brief: (§2)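 NCI primary single-dose screen at 10^-5 M against the full panel of about 60 human tumor cell lines. Cells were in RPMI-1640 with 5% fetal calf serum and 2 mM L-glutamine and preincubated 24 h. Compound was given in DMSO with 48 h exposure. Growth was estimated by sulforhodamine B protein assay.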

UACC-257 = test: Cytotoxicity against human UACC257 cells assessed as cell growth at 10 uM after 48 hrs by SRB assay; format: functional; details: UACC-257, 48 h, read-out: Activity
Method in brief: (§3)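 NCI primary one-dose screen at 10^-5 M against the full panel of about 60 human tumour cell lines, run to the NCI Drug Evaluation Branch protocol.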

SK-MEL-5 = test: Cytotoxicity against human SK-MEL-5 cells after 48 hrs by SRB assay; format: functional; details: SK-MEL-5, 48 h; method in brief: as §1
OVCAR-8 = test: Cytotoxicity against human OVCAR8 cells after 48 hrs by SRB assay; format: functional; details: OVCAR-8, 48 h
Method in brief: (§4)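 NCI five-dose screen on the ~60-line human tumor panel. Cells grown in RPMI-1640 with 5% fetal calf serum and 2 mM L-glutamine, seeded at line-dependent density and preincubated 24 h. Compound added from DMSO at 10-fold dilutions from 10^-4 to 10^-8 M, continuous exposure 48 h. Growth read by sulforhodamine B protein stain. GI50, TGI and LC50 derived per line.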

MCF7 = test: Cytotoxicity against human MCF7 cells after 48 hrs by SRB assay; format: functional; details: MCF7, 48 h; method in brief: as §4
OVCAR-4 = test: Cytotoxicity against human OVCAR4 cells assessed as cell growth at 10 uM after 48 hrs by SRB assay; format: functional; details: OVCAR-4, 48 h, read-out: Activity; method in brief: as §2
SK-MEL-2 = test: Cytotoxicity against human SK-MEL-2 cells after 48 hrs by SRB assay; format: functional; details: SK-MEL-2, 48 h; method in brief: as §4
A498 = test: Cytotoxicity against human A498 cells assessed as cell growth at 10 uM after 48 hrs by SRB assay; format: functional; details: A498, 48 h, read-out: Activity
Method in brief: (§5)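 NCI primary single-dose screen at 10^-5 M against the ~60 human tumour cell line panel. Cells grown in RPMI-1640 with 5% fetal calf serum and 2 mM L-glutamine and pre-incubated 24 h before compound addition. Compound added from DMSO solution with 48 h exposure. Growth read by sulforhodamine B protein staining.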

SF-268 = test: Cytotoxicity against human SF268 cells after 48 hrs by SRB assay; format: functional; details: SF-268, 48 h; method in brief: as §4
SW-620 = test: Cytotoxicity against human SW620 cells assessed as cell growth at 10 uM after 48 hrs by SRB assay; format: functional; details: SW-620, 48 h, read-out: Activity; method in brief: as §3
UACC-62 = test: Antitumor activity against human UACC62 cells implanted in mouse dosed qd for 4 days by formazan dye-based hollow fiber assay; format: functional, organism-based
Method in brief: (§6)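 Cells grown inside polyvinylidene fluoride hollow fibers; each line implanted into both intraperitoneal and subcutaneous compartments in mice. Compound given ip at two doses on a QD x 4 schedule. Fibers then recovered and viable cell mass measured by formazan dye conversion. Scored 2 per dose giving ≥50% reduction in viable cell mass (%T/C 50).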

TK-10 = test: Cytotoxicity against human TK10 cells assessed as cell growth at 10 uM after 48 hrs by SRB assay; format: functional; details: TK-10, 48 h, read-out: Activity; method in brief: as §3
IGROV-1 = test: Cytotoxicity against human IGROV1 cells assessed as cell growth at 10 uM after 48 hrs by SRB assay; format: functional; details: IGROV-1, 48 h, read-out: Activity; method in brief: as §5
HT-29 = test: Cytotoxicity against human HT-29 cells assessed as cell growth at 10 uM after 48 hrs by SRB assay; format: functional; details: HT-29, 48 h, read-out: Activity; method in brief: as §5
M14 = test: Cytotoxicity against human M14 cells after 48 hrs by SRB assay; format: functional; details: M14, 48 h; method in brief: as §4
NCI/ADR-RES = test: Cytotoxicity against human NCI/ADR-RES cells assessed as cell growth at 10 uM after 48 hrs by SRB assay; format: functional; details: read-out: Activity; method in brief: as §2
HOP-62 = test: Cytotoxicity against human HOP62 cells assessed as cell growth at 10 uM after 48 hrs by SRB assay; format: functional; details: HOP-62, 48 h, read-out: Activity; method in brief: as §5
NCI-H23 = test: Antitumor activity against human NCI-H23 cells implanted in mouse dosed qd for 4 days by formazan dye-based hollow fiber assay; format: functional, organism-based; method in brief: as §6
U-251 = test: Cytotoxicity against human U251 cells after 48 hrs by SRB assay; format: functional; details: U-251, 48 h; method in brief: as §1
NCI-H522 = test: Cytotoxicity against human NCI-H522 cells after 48 hrs by SRB assay; format: functional; details: NCI-H522, 48 h; method in brief: as §4
HCT-15 = test: Cytotoxicity against human HCT15 cells after 48 hrs by SRB assay; format: functional; details: HCT-15, 48 h
Method in brief: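 NCI ~60-line panel in RPMI-1640 with 5% fetal calf serum and 2 mM L-glutamine, pre-incubated 24 h. Compound in DMSO tested at five 10-fold concentrations (10^-4 to 10^-8 M) with 48 h continuous exposure. Growth measured by sulforhodamine B protein assay. GI50 (50% net growth inhibition), TGI (total inhibition) and LC50 (50% net cell death) derived from dose-response.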

LOX IMVI [2] = test: Antitumor activity against human LOXIMVI cells implanted in mouse dosed qd for 4 days by formazan dye-based hollow fiber assay; format: functional, organism-based; method in brief: as §6
KM12 = test: Cytotoxicity against human KM12 cells after 48 hrs by SRB assay; format: functional; details: KM12, 48 h; method in brief: as §4

Structure (SMILES): CCc1ccc(-c2ccc(=O)n(-c3ccc(S(N)(=O)=O)cc3)n2)cc1
- LC50 (UO-31): > 100 µM
- GI50 (UO-31; read-out: GI50): > 100 µM
- GI50 (UO-31; read-out: pGI50 (converted)): > 100 µM
- TGI (UO-31; read-out: pTGI): > 100 µM
- growth at 10 µM (LOX IMVI [1]): 55.1%
- growth at 10 µM (UACC-257): 22.3%
- LC50 (SK-MEL-5): > 100 µM
- GI50 (SK-MEL-5; read-out: GI50): 0.453 µM
- GI50 (SK-MEL-5; read-out: pGI50 (converted)): 0.457 µM
- TGI (SK-MEL-5; read-out: pTGI (converted)): 7.59 µM
- LC50 (OVCAR-8): > 100 µM
- GI50 (OVCAR-8; read-out: GI50): 11 µM
- GI50 (OVCAR-8; read-out: pGI50 (converted)): 11 µM
- TGI (OVCAR-8; read-out: pTGI): > 100 µM
- LC50 (MCF7): > 100 µM
- GI50 (MCF7; read-out: GI50): 0.615 µM
- GI50 (MCF7; read-out: pGI50 (converted)): 0.617 µM
- TGI (MCF7; read-out: pTGI (converted)): 19.1 µM
- growth at 10 µM (OVCAR-4): 74.5%
- LC50 (SK-MEL-2): > 100 µM
- GI50 (SK-MEL-2; read-out: GI50): 10.7 µM
- GI50 (SK-MEL-2; read-out: pGI50 (converted)): 10.7 µM
- TGI (SK-MEL-2; read-out: pTGI (converted)): 72.4 µM
- growth at 10 µM (A498): 40.3%
- LC50 (SF-268): > 100 µM
- GI50 (SF-268; read-out: GI50): 4.25 µM
- GI50 (SF-268; read-out: pGI50 (converted)): 4.27 µM
- TGI (SF-268; read-out: pTGI (converted)): 47.9 µM
- growth at 10 µM (SW-620): 35%
- Activity (UACC-62): inactive
- growth at 10 µM (TK-10): 76.8%
- growth at 10 µM (IGROV-1): -5.72%
- growth at 10 µM (HT-29): 11.8%
- LC50 (M14): > 100 µM
- GI50 (M14; read-out: GI50): 0.335 µM
- GI50 (M14; read-out: pGI50 (converted)): 0.339 µM
- TGI (M14; read-out: pTGI (converted)): 4.9 µM
- growth at 10 µM (NCI/ADR-RES): 1%
- growth at 10 µM (HOP-62): 59.9%
- Activity (NCI-H23): inactive
- LC50 (U-251): > 100 µM
- GI50 (U-251; read-out: GI50): 1.58 µM
- GI50 (U-251; read-out: pGI50 (converted)): 1.58 µM
- TGI (U-251; read-out: pTGI (converted)): 24 µM
- LC50 (NCI-H522): > 100 µM
- GI50 (NCI-H522; read-out: GI50): 0.0966 µM
- GI50 (NCI-H522; read-out: pGI50 (converted)): 0.0955 µM
- TGI (NCI-H522; read-out: pTGI (converted)): 0.631 µM
- LC50 (HCT-15): > 100 µM
- GI50 (HCT-15; read-out: GI50): 0.661 µM
- GI50 (HCT-15; read-out: pGI50 (converted)): 0.661 µM
- TGI (HCT-15; read-out: pTGI): > 100 µM
- Activity (LOX IMVI [2]): inactive
- LC50 (50% lethal concentration) (KM12): > 100 µM
- GI50 (KM12; read-out: GI50): 0.486 µM
- GI50 (KM12; read-out: pGI50 (converted)): 0.49 µM
- TGI (KM12; read-out: pTGI): > 100 µM
